A selection: hits, their analogues and other compounds. The true share with any hit is near 2.8%.
MC4R antag cAMP – antagonists of human melanocortin 4 receptor (MC4R). P32245. MC4R-expressing cells, MTII-stimulated cAMP, LANCE TR-FRET. inhibition, % at 6.5 µM. 360,000 compounds, 0.48% hits. AID 540295;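 active = inhibition above its plate's cutoff, the mean of tested wells on that plate plus 3 SD, cut at about 29% in these data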;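 note: 0% = Melanotan II alone and 100% = Melanotan II plus saturating MCL0020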
Target sequence (P32245 whole entry, looked up): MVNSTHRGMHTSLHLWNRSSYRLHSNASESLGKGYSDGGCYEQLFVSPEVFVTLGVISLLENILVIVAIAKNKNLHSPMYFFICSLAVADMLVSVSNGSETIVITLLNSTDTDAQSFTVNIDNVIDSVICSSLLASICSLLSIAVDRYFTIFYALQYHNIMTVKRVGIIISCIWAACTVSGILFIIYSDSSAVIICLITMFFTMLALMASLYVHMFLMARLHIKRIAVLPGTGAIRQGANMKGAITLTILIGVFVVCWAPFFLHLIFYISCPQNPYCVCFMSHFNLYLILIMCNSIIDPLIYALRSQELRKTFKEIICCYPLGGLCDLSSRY
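system = U2OS cells with stable human MC4R expression | also added = Melanotan II challenge after compound preincubation | dosing = one concentration, 6.5 µM nominal | incubation = compound 30 min, challenge 1 h, detection 1 h | measured by = TR-FRET with Eu-cAMP and labeled anti-cAMP, 671 nm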
MC4R ag barr – activates human MC4R beta-arrestin recruitment; P32245; U2OS MC4R beta-arrestin complementation, luminescence; percent of melanotan II response, DMSO zero; activation, % at 8.9 µM; 360,000 compounds, 0.98% hits; AID 540308;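 active = activation above a per-plate cutoff, the mean activation of sample wells on that plate plus 3 SD, cut at about 8% in these data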
EBI2 antag – EBI2 (human) antagonism | P32249 | EBI2 beta-arrestin recruitment, luminescence, 7a,25-OHC stimulated | inhibition, % at 5 µM | 360,000 compounds, 0.81% hits | AID 651636; in the data active = inhibition above about 38%;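 note: enzyme fragment complementation signal reports receptor beta-arrestin coupling in cells; 0% = agonist plus DMSO wells and 100% = wells without agonist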
HTR2A ag – mouse HTR2A agonism via beta-arrestin recruitment; P35363; CHO-K1 mHTR2A beta-arrestin complementation, luminescence; percent of 30 µM serotonin response; activation, % at 7.6 µM; 360,000 compounds, 0.66% hits; AID 624169;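 active = activation above a run cutoff, the mean activation of all tested compounds plus 3 SD, cut at about 14% in these data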;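 note: 0% = plate median of compound wells and 100% = 30 µM serotonin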
OPRM1 ag – activates human mu opioid receptor in HTR2A counterscreen. shares compounds with HTR2A ag. U2OS OPRM1 beta-arrestin PathHunter, luminescence; DMSO 0%, DAMGO 9.3 µM 100%. activation, % at 9.3 µM. 2,300 compounds, 5.3% hits;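 active = mean activation above the mean of DMSO-only wells plus 3 SD, cut at about 0.5% in these data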
Target sequence (P35372 whole entry, looked up): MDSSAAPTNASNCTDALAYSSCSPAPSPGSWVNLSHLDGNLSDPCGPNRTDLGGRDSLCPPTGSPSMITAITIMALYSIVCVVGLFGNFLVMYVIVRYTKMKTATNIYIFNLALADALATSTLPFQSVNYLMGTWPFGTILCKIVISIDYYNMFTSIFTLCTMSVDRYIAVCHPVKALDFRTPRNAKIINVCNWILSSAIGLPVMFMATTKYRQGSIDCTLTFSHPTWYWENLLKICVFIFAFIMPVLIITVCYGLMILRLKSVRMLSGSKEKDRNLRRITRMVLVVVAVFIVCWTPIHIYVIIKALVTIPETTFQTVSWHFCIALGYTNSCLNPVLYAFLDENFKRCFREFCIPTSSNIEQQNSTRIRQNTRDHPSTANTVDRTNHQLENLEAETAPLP
m5-HT2A ag conf – mouse HTR2A agonism confirmed; 2,300 compounds, 19% hits; CHO-K1 PathHunter beta-arrestin recruitment, luminescence; DMSO 0%, 30 µM serotonin 100%; AID 624381; shares compounds with HTR2A ag; activation, % at 7.6 µM;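 active = mean activation across triplicates above the hit threshold derived in the original primary screen, cut at about 15% in these data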
Active calls of the source: *; / = no result shown; ! = repeats disagree.

SMILES | MC4R antag cAMP | MC4R ag barr | EBI2 antag | HTR2A ag | OPRM1 ag | m5-HT2A ag conf
Cc1noc(NS(=O)(=O)c2ccc(NS(=O)(=O)c3ccc(C(C)(C)C)cc3)cc2)c1C | 13.5 | 0.2 | -0.2 | 1.7 | / | /
Clc1ncc(CN2CCN(c3ccccc3)CC2)s1 | -4.4 | -0.6 | -3.1 | 31.4* | -0.7 | 84.4*
CC(CNC(=O)CCCn1ncn2c(cc3occc32)c1=O)c1ccccc1 (configuration not stated) | -0.2 | 0.8 | 0.8 | 16.3* | -0.6 | -6.5
Cn1nc(C2CC2)cc1NC(=O)C1(C)CCN1C(=O)c1ccccc1CCc1ccccc1 (configuration not stated) | 3.5 | -0.2 | 10.7 | 1.8 | / | /
Cc1ccc(OCCC(=O)OCC(=O)Nc2ccccc2)cc1 | -1.1 | 1.5 | -3.9 | 17.3* | -0.6 | -4.7
N#CC1(Cc2ccccc2Cl)c2ccccc2C=CN1C(=O)c1ccccc1 (configuration not stated) | 13.5 | 3.2 | 20.8 | 18.8* | -0.4 | -4.5
CC(C)(C)c1csc(NC(=O)c2c(F)c(F)c(F)c(F)c2F)n1 | 14.2 | -0.7 | -4.4 | 17.5* | 0.0 | 15.2*
CCOC(=O)C1(CCCc2ccccc2)CCN(Cc2ccn[nH]2)CC1 | 9.7 | -2.0 | -22.9 | 14.8* | -0.5 | -5.4
Cc1cccc(C)c1NC(=O)C(c1ccccc1)N(C)CCc1ccccc1 (configuration not stated) | / | / | 5.3 | 1.2 | / | /
CCOC(=O)CC1(CC)Oc2ccccc2N1S(=O)(=O)c1ccc(C)cc1 (configuration not stated) | / | / | 7.1 | -0.8 | / | /
CCOCC(=O)N(CC)Cc1ccccc1 | 14.7 | -2.8 | -0.4 | 3.9 | / | /
N#CCC(=N)N1CCN(c2cccc(Cl)c2)CC1 | 0.7 | 4.5 | -3.7 | 15.1* | -0.6 | 4.8
COc1cccc(-n2cc(CNCc3c(C(=O)N(C)C)nc4ccc(Cl)cn34)cn2)c1 | -2.4 | 1.7 | -3.9 | -4.6 | / | /
CCS(=O)(=O)c1nc(S(=O)(=O)c2ccc(C)cc2)c(N2CCCCCC2)s1 | -4.5 | -0.7 | 2.5 | 14.7* | -0.7 | -4.3
CN(C(=O)COC(=O)c1ccc(C(C)(C)C)cc1)C1CCS(=O)(=O)C1 (configuration not stated) | 1.4 | -1.1 | -10.8 | 6.4 | / | /
Cc1cc(C(=O)O)ccc1-c1ccc(/C=C2\NC(=O)N(Cc3ccc(F)cc3)C2=O)o1 | -1.0 | -1.2 | 3.1 | -3.4 | / | /
COc1ccccc1OCCNC(=O)c1ccc(C)o1 | 2.6 | -0.2 | -0.7 | 15.4* | -0.5 | 0.5
Cc1cccc(NS(=O)(=O)c2ccc3c(c2)CCC(=O)N3)c1 | 0.7 | -0.6 | -5.9 | 16.0*! | -0.4 | 4.8
O=C(COc1ccccc1)Nc1nnc(-c2ccc(F)cc2)o1 | -1.3 | 0.2 | -1.0 | 16.8* | -0.6 | 2.5
Cc1cscc1-c1ccc(C(=O)Nc2c(C)cccc2C)o1 | 1.8 | -0.2 | 10.9 | -4.3 | / | /
O=C(c1ccc(N2CCCC2=O)cc1)N1CCN(c2ccccc2O)CC1 | -5.8 | -0.8 | 10.3 | 5.7 | / | /
CCCN1C[C@H](CSC)C[C@@H]2c3cccc4[nH]cc(c34)C[C@H]21 | -9.6 | -0.5 | 6.1 | 113.3* | -0.4 | 160.2*
COc1cc(OC)cc(-c2c(C#Cc3ccsc3)c3cc(-c4cccc5[nH]cc(C=O)c45)ccc3n2C)c1 | 2.0 | 1.3 | -33.4 | 21.1* | -0.6 | -2.0
COc1ccc(N2CCN(c3nc(Nc4ccc(C)c(F)c4)nc(N4CCCC4)n3)CC2)cc1 | 15.5 | -0.9 | 16.0 | -4.6 | / | /
Cc1nc2ccc(S(=O)(=O)CCC(=O)NCc3ccc(Cl)cc3)cc2s1 | 7.5 | -1.3 | 13.2 | 20.8* | 0.2 | -0.6
SMILES | MC4R antag cAMP | MC4R ag barr | EBI2 antag | HTR2A ag | OPRM1 ag | m5-HT2A ag conf
CCOC(=O)C1(C)CCN1C(=O)c1cc(C)oc1C (configuration not stated) | 10.2 | -1.1 | 0.6 | 0.7 | / | /
CCCNC(=O)c1cc(C2CCCCN2C(=O)c2cc(OC)c(C)c(OC)c2)on1 (configuration not stated) | 1.3 | -0.7 | -8.7 | 16.5* | -0.6 | -3.8
COCCN(Cc1ccccc1)C(=O)c1cccc(S(=O)(=O)N2CCN(c3ccccc3)CC2)c1 | 11.7 | -2.5 | 8.0 | 5.7 | / | /
COC(=O)c1cn(CCOc2ccc(C)cc2)c2ccccc12 | 2.1 | 5.8 | 16.6 | -8.2 | / | /
Cc1cc(C)c(S(=O)(=O)Nc2ncccc2C)c(C)c1 | 3.3 | -1.0 | -12.8 | 2.6 | / | /
COc1ccccc1CNC(=O)CN(c1ccc(C)cc1)S(=O)(=O)c1c(C)noc1C | 1.8 | -0.7 | 10.4 | 17.2* | -0.6 | -4.9
C=CCn1c(Br)nc2c1c(=O)[nH]c(=O)n2C | -0.9 | -1.9 | 1.0 | 19.3* | -0.6 | -3.9
O=C(NCc1ccco1)c1cc(S(=O)(=O)N2CCCc3ccccc32)ccc1Cl | -2.7 | -0.7 | 14.1 | -3.0 | / | /
O=C(Nc1ccc(Cl)c([N+](=O)[O-])c1)c1ccco1 | 2.1 | -0.3 | 2.5 | 1.9 | / | /
CN([C@@H](Cc1ccc(OS(=O)(=O)c2cccc3cnccc23)cc1)C(=O)N1CCN(c2ccccc2)CC1)S(=O)(=O)c1cccc2cnccc12 | 8.7 | 0.2 | -2.7 | 14.9* | -0.6 | 11.6
O=C(NC(=S)Nc1ccc(NC(=O)c2ccco2)cc1)c1ccccc1 | 5.0 | 2.8 | -10.1 | 0.1 | / | /
Cc1cccc(-n2c(C)cc(/C=C3\C(=N)N4N=C(CC(C)C)SC4=NC3=O)c2C)c1 | 21.0 | -1.9 | 6.0 | 1.6 | / | /
COc1ccc(Cc2c(O)nc(SCC(C)C)[nH]c2=O)cc1 | 16.3 | -0.3 | -7.7 | 14.5* | -0.6 | -2.2
CCOc1cc(CN2CCN(c3ncccn3)CC2)ccc1OC | -1.4 | -0.4 | -3.3 | 22.4* | -0.6 | 50.1*
Cc1cc(C)c(S(=O)(=O)N(C)CC(=O)NCc2ccccn2)c(C)c1 | 1.5 | 0.1 | / | -0.3 | / | /
COc1ccccc1N1CCN(C(=O)CCc2ccc(S(=O)(=O)NC(C)C)cc2)CC1 | 3.2 | 0.0 | -3.0 | 0.3 | / | /
O=C(Oc1c(Cl)cc(Cl)c2cccnc12)c1cccc([N+](=O)[O-])c1 | 6.4 | 5.9 | 11.4 | -4.5 | / | /
CCCSc1ccc(-c2nn(-c3ccccc3)cc2/C=C(/C#N)C(=O)NCCCOC)cc1 | -5.2 | 2.6 | 33.7 | -0.7 | / | /
CCCc1cc(NCCCN2CCOCC2)n2c(nc3ccccc32)c1C#N | 0.8 | -2.5 | -29.3 | 31.8* | 0.1 | 0.2
CCOc1cc(OCC)cc(C(=O)N2CCC[C@H]2C(=O)N2CCC[C@H]2C(=O)N[C@H](C)c2ccccc2)c1 | / | / | -13.5 | -0.7 | / | /
